Measurements pooled from the literature.
Each line is one published result; the experiments were not run side by side.
Target: Mitogen-activated protein kinase 1 (MAPK1, Homo sapiens, UniProt P28482)

O=C(Nc1c[nH]nc1C(=O)NC1CCNCC1)c1cc(F)cc(F)c1 — remaining binding (binding, competition with immobilised ligand; 1 µM): 100%
CN(c1nccc(-c2cnn3ncccc23)n1)C1CC1 — remaining binding (binding; 1 µM): 100%
C[C@H](c1cccc(C#N)c1)n1cc(Cl)cc(C(N)=O)c1=N — remaining binding (cell-free assay, competition with immobilised ligand; 1 µM): 93%
FC(F)(F)Oc1cccc(-c2cnc3ccc(-c4ccncc4)nn23)c1 — remaining binding (cell-free assay, competition with immobilised ligand; 5 µM): 100%
Cn1nc(C(=O)NCc2ccc(C(=O)O)cc2)cc1-c1ccc2[nH]ccc2c1 — remaining binding (cell-free assay, competition with immobilised ligand; 0.1 µM): 94%
Cc1cnc(Nc2ccc(C(=O)N3CCC(N4CCCC4)CC3)cc2)nc1-c1cc2ccccc2s1 — remaining binding (binding, competition with immobilised ligand; 1 µM): 100%
N[C@H]1CCN(c2nccc(-c3cnn4ncccc34)n2)C1 — remaining binding (binding; 1 µM): 100%
CCCCN(CCCC)C(=O)CN1C[C@@H](c2cc(OC)c3c(c2)OCO3)[C@H](C(=O)O)[C@H]1CC(C)(C)CCC — remaining binding (cell-free assay, competition with immobilised ligand; 1 µM): 82.1%
COc1cnc(Nc2cccc(S(N)(=O)=O)c2)nc1N1CCN(c2ccccc2)C(=O)C1 — remaining binding (binding, competition with immobilised ligand; 1 µM): 100%
Cc1c(C(=O)O)cc(-c2ccc(C3CCNCC3)cc2)c2ccc(-c3ccc(C(F)(F)F)cc3)cc12 — remaining binding (binding, competition with immobilised ligand; 1 µM): 100%
CN(CCCC(F)(F)F)c1nccc(-c2cnn3ncccc23)n1 — remaining binding (binding; 1 µM): 100%
CCN1CCN(Cc2ccc(C(=O)Nc3ccc(C)c(Oc4ccc5c(c4)CC(=O)N5)c3)cc2C(F)(F)F)CC1 — remaining binding (binding, competition with immobilised ligand; 1 µM): 100%
CCCOc1ccc([C@@H]2[C@@H](C(=O)O)[C@H](c3ccc4c(c3)OCO4)CN2CC(=O)Nc2c(CC)cccc2CC)cc1 — remaining binding (cell-free assay, competition with immobilised ligand; 1 µM): 100%
C[C@@H]1CCN(c2nccc(-c3cnn4ncccc34)n2)C1 — remaining binding (binding; 1 µM): 88%
O=C(NCCCN1CCOCC1)c1ccc(Nc2nccc(-c3cc4ccccc4s3)n2)cc1 — remaining binding (binding, competition with immobilised ligand; 1 µM): 89%
CNC(=O)Nc1ccc2c(c1)[C@@]1(CC2)OC(=O)N(CC(=O)N(Cc2ccc(F)cc2)[C@@H](C)C(F)(F)F)C1=O — remaining binding (cell-free assay, competition with immobilised ligand; 1 µM): 91%
c1cnn2ncc(-c3ccnc(N4CCC45COC5)n3)c2c1 — remaining binding (binding; 1 µM): 100%
C[C@@H]1CN(c2cc(-c3n[nH]c4ccc(OC5(C)CC5)cc34)ncn2)C[C@H](C)O1 — remaining binding (cell-free assay, competition with immobilised ligand; 0.1 µM): 98%
O=C(c1ccc(Nc2ncc(Cl)c(-c3ccc(Cl)s3)n2)cc1)N1CCC(N2CCCC2)CC1 — remaining binding (binding, competition with immobilised ligand; 1 µM): 100%
Cc1cnn2ncc(-c3ccnc(N(C)C)n3)c2c1 — remaining binding (binding; 1 µM): 100%
Nc1ncc2c(n1)-c1c([nH]c3ccc(C#CC4CC4)cc13)CCCC2 — remaining binding (binding, competition with immobilised ligand; 1 µM): 100%
COc1ncc2cc3ccccc3nc2c1C#N — remaining binding (cell-free assay, competition with immobilised ligand; 5 µM): 100%
